Experimental data pooled from the literature.
Lines come from different studies, so protocols differ.
ABL1 non-phosphorylated: Tyrosine-protein kinase ABL1, non-phosphorylated (ABL1, Homo sapiens, UniProt P00519)
ABL1 H396P non-phosphorylated: Tyrosine-protein kinase ABL1, non-phosphorylated (ABL1, Homo sapiens, UniProt P00519, H396P)
ABL1 phosphorylated: Tyrosine-protein kinase ABL1, phosphorylated (ABL1, Homo sapiens, UniProt P00519)
ABL1 F317I non-phosphorylated: Tyrosine-protein kinase ABL1, non-phosphorylated (ABL1, Homo sapiens, UniProt P00519, F317I)
ABL1 E255K phosphorylated: Tyrosine-protein kinase ABL1, phosphorylated (ABL1, Homo sapiens, UniProt P00519, E255K)
ABL1 T315I phosphorylated: Tyrosine-protein kinase ABL1, phosphorylated (ABL1, Homo sapiens, UniProt P00519, T315I)
ABL1 F317L non-phosphorylated: Tyrosine-protein kinase ABL1, non-phosphorylated (ABL1, Homo sapiens, UniProt P00519, F317L)

The remaining binding of `CC1CCCN1c1nccc(-c2cnn3ncccc23)n1` (stereo not drawn) is reported as 97% (Tyrosine-protein kinase ABL1 (ABL1, Homo sapiens, UniProt P00519, Q252H); binding; 1 µM).
With `CNC(=O)[C@@H]1CC[C@@H](n2c(-c3ccc4cnccc4c3)nc3ccc(C(=O)NCc4cccc(C(N)=O)c4)cc32)C1` the remaining binding was 69% (ABL1 non-phosphorylated; binding, competition with immobilised ligand; 1 µM).
`C[C@@H]1CCN(c2nccc(-c3cnn4ncccc34)n2)C1` gave a remaining binding of 81% (ABL1 non-phosphorylated; binding; 1 µM).
With `O=C(c1ccc(Nc2nccc(-c3cc4ccccc4s3)n2)cc1)N1CCC(N2CCCC2)CC1` the remaining binding was 18% (ABL1 non-phosphorylated; binding, competition with immobilised ligand; 1 µM).
For `c1cnn2ncc(-c3ccnc(N4CCC45COC5)n3)c2c1`, the remaining binding was 68% (ABL1 non-phosphorylated; binding; 1 µM).
For `O=C(O)[C@H]1[C@H](Cn2nnc3ccccc3c2=O)CC[C@@H]1C(=O)c1ccc(OCCC2CCOCC2)cc1`, the remaining binding was 94% (ABL1 H396P non-phosphorylated; cell-free assay, competition with immobilised ligand; 1 µM).
With `COc1cnc(Nc2cccc(S(N)(=O)=O)c2)nc1N1CCN(c2ccccc2)C(=O)C1` the remaining binding was 93% (ABL1 phosphorylated; binding, competition with immobilised ligand; 1 µM).
For `CN(C(=O)c1ccccc1)c1cc(N(C)c2ccc3c(c2)CCc2ccc(C(=O)NCCN4CCOCC4)cc2C3=O)ccc1F`, the remaining binding was 79% (ABL1 F317I non-phosphorylated; binding, competition with immobilised ligand; 1 µM).
For `N#Cc1ccccc1CSc1nnc2c(n1)[nH]c1ccccc12`, the remaining binding was 85% (ABL1 E255K phosphorylated; binding, competition with immobilised ligand; 10 µM).
For `O=C(NCCCN1CCOCC1)c1ccc(Nc2ncc(Cl)c(-c3ccc(Cl)s3)n2)cc1`, the remaining binding was 4.2% (ABL1 H396P non-phosphorylated; binding, competition with immobilised ligand; 1 µM).
For `CC(=O)N1CCC(c2ccc(C(=O)NC3=NCCN3)cc2C(F)(F)F)CC1`, the remaining binding was 95% (ABL1 non-phosphorylated; cell-free assay, competition with immobilised ligand; 1 µM).
`N[C@H]1CCN(c2nccc(-c3cnn4ncccc34)n2)C1` has a remaining binding of 88% (ABL1 phosphorylated; binding; 1 µM).
`CCN1CCN(Cc2ccc(C(=O)Nc3ccc(C)c(Oc4ccc5c(c4)CC(=O)N5)c3)cc2C(F)(F)F)CC1` has a remaining binding of 88% (ABL1 T315I phosphorylated; binding, competition with immobilised ligand; 1 µM).
For `O=C(Nc1c[nH]nc1C(=O)NC1CCNCC1)c1cc(F)cc(F)c1`, the remaining binding was 100% (ABL1 phosphorylated; binding, competition with immobilised ligand; 1 µM).
The remaining binding of `CN(C)c1ncc(F)c(-c2cnn3ncccc23)n1` is reported as 82% (ABL1 phosphorylated; binding; 1 µM).
`Cc1cnc(Nc2ccc(C(=O)N3CCC(N4CCCC4)CC3)cc2)nc1-c1cc2ccccc2s1` has a remaining binding of 100% (ABL1 F317I non-phosphorylated; binding, competition with immobilised ligand; 1 µM).
With `CCOCCn1cc(C(=O)Nc2ccc(-n3nc(-c4cccnc4)cc3C(F)(F)F)cn2)ccc1=O` the remaining binding was 96% (ABL1 T315I phosphorylated; cell-free assay, competition with immobilised ligand; 1 µM).
The remaining binding of `O=C(c1ccc(Nc2ncc(Cl)c(-c3ccc(Cl)s3)n2)cc1)N1CCC(N2CCCC2)CC1` is reported as 4.3% (ABL1 non-phosphorylated; binding, competition with immobilised ligand; 1 µM).
With `CCCCN(CCCC)C(=O)CN1C[C@H](c2cc(OC)c3c(c2)OCO3)[C@@H](C(=O)O)[C@@H]1CC(C)(C)CCC` the remaining binding was 98.5% (ABL1 F317I non-phosphorylated; binding, competition with immobilised ligand; 1 µM).
With `CN(CCCC(F)(F)F)c1nccc(-c2cnn3ncccc23)n1` the remaining binding was 100% (Tyrosine-protein kinase ABL1 (ABL1, Homo sapiens, UniProt P00519, T315I); binding; 1 µM).
`O=C(NCC1CCOCC1)c1n[nH]cc1NC(=O)c1c(F)cccc1F` has a remaining binding of 88% (Tyrosine-protein kinase ABL1, phosphorylated (ABL1, Homo sapiens, UniProt P00519, F317L); binding, competition with immobilised ligand; 1 µM).
With `F[C@@H]1CCN(c2nccc(-c3cnn4ncccc34)n2)C1` the remaining binding was 79% (ABL1 phosphorylated; binding; 1 µM).
`COC(=O)Nc1nc2ccc(C(=O)c3ccccc3)cc2[nH]1` has a remaining binding of 2% (ABL1 non-phosphorylated; cell-free assay, competition with immobilised ligand; 10 µM).
The remaining binding of `CCS(=O)(=O)c1cc2cc(C[C@](O)(CC(C)(C)c3ccc(F)cc3C(N)=O)C(F)(F)F)[nH]c2cn1` is reported as 100% (ABL1 non-phosphorylated; cell-free assay, competition with immobilised ligand; 1 µM).
`O=C(NCCCN1CCOCC1)c1ccc(Nc2nccc(-c3cc4ccccc4s3)n2)cc1` has a remaining binding of 90% (ABL1 F317L non-phosphorylated; binding, competition with immobilised ligand; 1 µM).
`C=CC(=O)N1CCC(C(=O)NCC(=O)N2CCN(c3nc(-c4cnc(N)nc4C(F)F)nc(N4CCOCC4)n3)CC2)CC1` has a remaining binding of 83% (Tyrosine-protein kinase ABL1, phosphorylated (ABL1, Homo sapiens, UniProt P00519, H396P); binding, competition with immobilised ligand; 1 µM).
With `COc1ncc2cc3ccccc3nc2c1C#N` the remaining binding was 100% (ABL1 H396P non-phosphorylated; cell-free assay, competition with immobilised ligand; 5 µM).
`COc1cnc(Nc2cccc(S(N)(=O)=O)c2)nc1N1CCN(c2ccccc2)CC1` gave a remaining binding of 98% (Tyrosine-protein kinase ABL1, phosphorylated (ABL1, Homo sapiens, UniProt P00519, M351T); binding, competition with immobilised ligand; 1 µM).
`O=C(c1ccc(Nc2ncc(Cl)c(-c3cc4ccccc4s3)n2)cc1)N1CCC(N2CCCC2)CC1` has a remaining binding of 63% (ABL1 F317L non-phosphorylated; binding, competition with immobilised ligand; 1 µM).
For `c1cncc(-c2cccc(Nc3nccc(NC4CCCCC4)n3)c2)c1`, the remaining binding was 20% (Tyrosine-protein kinase ABL1, non-phosphorylated (ABL1, Homo sapiens, UniProt P00519, Q252H); binding, competition with immobilised ligand; 10 µM).
`Cn1cc(Cl)c2c(Oc3c(F)cc(Nc4cc(Cl)nc(N)n4)cc3F)ccnc21` has a remaining binding of 93% (ABL1 F317I non-phosphorylated; binding, competition with immobilised ligand; 0.1 µM).
For `COc1ccnn2ncc(-c3ccnc(N(C)C)n3)c12`, the remaining binding was 85% (Tyrosine-protein kinase ABL1 (ABL1, Homo sapiens, UniProt P00519, F317L); binding; 1 µM).
`COCCOc1nc(-c2ccc(Cl)nc2)nc2c1CN(C(=O)c1ncn3ccccc13)CC2` gave a remaining binding of 100% (ABL1 E255K phosphorylated; binding, competition with immobilised ligand; 0.1 µM).
`CN1CCN(c2ccc(Nc3nccc(-c4ccccc4)n3)cc2C(F)(F)F)CC1` has a remaining binding of 100% (Tyrosine-protein kinase ABL1 (ABL1, Homo sapiens, UniProt P00519, F317I); binding; 10 µM).
`C[C@@H](c1ccc(-n2cnc3c(N)ncnc32)cc1)N1CCc2nn(C)c(Cc3ccccc3)c2C1=O` gave a remaining binding of 47% (Tyrosine-protein kinase ABL1, phosphorylated (ABL1, Homo sapiens, UniProt P00519, Y253F); binding, competition with immobilised ligand; 0.1 µM).
`Nc1ncc2c(n1)-c1c([nH]c3ccc(C#CC4CC4)cc13)CCCC2` has a remaining binding of 94% (Tyrosine-protein kinase ABL1, phosphorylated (ABL1, Homo sapiens, UniProt P00519, Q252H); binding, competition with immobilised ligand; 1 µM).
